Laboratory results as given in ChEMBL document CHEMBL2021768, “Syntheses of [12]aneN₃-oligopeptide conjugates as effective DNA condensation agents” (Bioorg Med Chem, 2012).
Activity calls are given as the source filed them. The calls are words filed in the database; no cut-off is given here. Residues, ends and D or L forms follow the SMILES beside them.

Legend:
Nucleic Acid [1] = test: Induction of Escherichia coli pUC18 DNA condensation assessed as retardation of DNA migration at 500 uM after 1 hr by agarose gel electrophoresis; format: nucleic-acid assay
Summary of the method: (§1)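 Supercoiled pUC18 plasmid treated with conjugate in Tris–HCl (50 mM, pH 7.4), then incubated 1 h at 37 °C. Agarose gel electrophoresis compared with a DNA-alone lane. Retardation was judged by loss of supercoiled DNA migration.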

Nucleic Acid [2] = test: Induction of Escherichia coli pUC18 condensation assessed as retardation of DNA migration at 200 uM after 1 hr by agarose gel electrophoresis; format: nucleic-acid assay; summary of the method: as §1
Nucleic Acid [3] = test: Induction of Escherichia coli pUC18 condensation assessed as hydrodynamic diameters of DNA nanoparticles at 50 to 250 uM after 5 mins by dynamic laser light scattering analysis; format: nucleic-acid assay
Summary of the method: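 pUC18 DNA at 9 μg/mL in Tris buffer (50 mM, pH 7.4) with conjugate, left 5 min at room temperature. Dynamic light scattering at 90° and 25 °C. Ten runs per solution, averaged and reported as mean ± S.D.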

Nucleic Acid [4] = test: Induction of Escherichia coli pUC18 condensation assessed as diameters of DNA nanoparticles at 150 uM after 1 hr by atomic force microscopy; format: nucleic-acid assay
Summary of the method: (§2)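 pUC18 diluted to 9 μg/mL in Tris (5 mM, pH 7.4) with 1 mM MgCl2 plus conjugate, equilibrated 1 h at 37 °C. Sample spotted for 5 min on mica pretreated with 10 mM NiCl2, then rinsed and dried under argon. Imaged in air at room temperature by tapping-mode AFM with Si tips at 1–3 Hz.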

Nucleic Acid [5] = test: Binding affinity to calf thymus DNA assessed as fluorescence quenching after 1 min by ethidium bromide displacement assay; format: nucleic-acid assay; details: Bos taurus
Summary of the method: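 Calf thymus DNA (100 μM) pretreated with ethidium bromide (10 μM), then conjugate added. Tris buffer (50 mM, pH 7.4), room temperature. Incubated 1 min before reading fluorescence, excitation 537 nm. Apparent binding constant (K_app) derived from the quenching curve.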

Nucleic Acid [6] = test: Induction of Escherichia coli pUC18 condensation assessed as retardation of DNA migration at 150 uM after 1 hr by agarose gel electrophoresis in presence of 50 to 400 mM NaCl; format: nucleic-acid assay
Nucleic Acid [7] = test: Reversible Escherichia coli pUC18 condensation assessed as DNA migration at 150 uM after 1 hr by agarose gel electrophoresis in presence of 200 mM NaCl; format: nucleic-acid assay
[8] = Cytotoxicity against human T98G cells assessed as cell viability at 250 uM after 24 hrs by MTT assay; format: cell-based; details: read-out: Activity
Summary of the method: (§3)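 MTT assay. HepG2 grown in DMEM with 15% FBS, T98G in MEM with 10% FBS, 37 °C, 5% CO2. Cells seeded at 5 × 10⁵ per well and cultured 24 h, then exposed to compound for 24 h. MTT (5 mg/mL stock) added for 4 h, formazan dissolved in DMSO, absorbance read at 490 nm. Viability taken relative to controls from four parallel tests.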

[9] = Cytotoxicity against human HepG2 cells assessed as cell viability at 250 uM after 24 hrs by MTT assay; format: cell-based; details: read-out: Activity; summary of the method: as §3
Nucleic Acid [10] = test: Induction of Escherichia coli pUC18 condensation assessed as retardation of DNA migration at 250 uM after 1 hr by agarose gel electrophoresis; format: nucleic-acid assay; summary of the method: as §1
Nucleic Acid [11] = test: Induction of Escherichia coli pUC18 condensation assessed as diameters of DNA nanoparticles at 250 uM after 1 hr by atomic force microscopy; format: nucleic-acid assay; summary of the method: as §2
Nucleic Acid [12] = test: Induction of Escherichia coli pUC18 condensation assessed as retardation of DNA migration at 220 uM after 1 hr by agarose gel electrophoresis in presence of 50 to 400 mM NaCl; format: nucleic-acid assay
Nucleic Acid [13] = test: Reversible Escherichia coli pUC18 condensation assessed as DNA migration at 250 uM after 1 hr by agarose gel electrophoresis in presence of 200 mM NaCl; format: nucleic-acid assay

| SMILES | Activity (Nucleic Acid [1]) | Activity (Nucleic Acid [3]) | Kapp (Nucleic Acid [5]) | viability at 24 h, 250 µM [8] | viability at 24 h, 250 µM [9] | other results |
| --- | --- | --- | --- | --- | --- | --- |
| COC(=O)[C@@H](NC(=O)[C@H](CC(C)C)NC(=O)[C@H](C)NC(=O)[C@H](CC(C)C)NC(=O)[C@H](C)NC(=O)[C@H](CC(C)C)NC(=O)CN1CCCNCCCNCCC1)C(C)C (HELM PEPTIDE1{[O=C(CN1CCCNCCCNCCC1)[*:2]].L.A.L.A.L.V.[CO[*:1]]}$$$$V2.0) | inactive |  |  |  |  |  |
| COC(=O)[C@H](CO)NC(=O)[C@H](CC(C)C)NC(=O)[C@H](C)NC(=O)[C@H](CC(C)C)NC(=O)[C@H](C)NC(=O)[C@H](CC(C)C)NC(=O)CN1CCCNCCCNCCC1 (HELM PEPTIDE1{[O=C(CN1CCCNCCCNCCC1)[*:2]].L.A.L.A.L.S.[CO[*:1]]}$$$$V2.0) | inactive |  |  |  |  |  |
| COC(=O)[C@H](CC(C)C)NC(=O)[C@H](CC(C)C)NC(=O)[C@H](C)NC(=O)[C@H](CC(C)C)NC(=O)[C@H](C)NC(=O)[C@H](CC(C)C)NC(=O)CN1CCCNCCCNCCC1 (HELM PEPTIDE1{[O=C(CN1CCCNCCCNCCC1)[*:2]].L.A.L.A.L.L.[CO[*:1]]}$$$$V2.0) |  | 174 nm | 1.9 ×10⁵ /M | 96% | 97% | Activity (Nucleic Acid [2]): Active; Activity (Nucleic Acid [4]): 30 nm; Activity (Nucleic Acid [6]): inactive; Activity (Nucleic Acid [7]): Active |
| COC(=O)[C@H](Cc1c[nH]c2ccccc12)NC(=O)[C@H](CC(C)C)NC(=O)[C@H](C)NC(=O)[C@H](CC(C)C)NC(=O)[C@H](C)NC(=O)[C@H](CC(C)C)NC(=O)CN1CCCNCCCNCCC1 (HELM PEPTIDE1{[O=C(CN1CCCNCCCNCCC1)[*:2]].L.A.L.A.L.W.[CO[*:1]]}$$$$V2.0) |  | 196 nm | 1.2 ×10⁵ /M | 80% | 85% | Activity (Nucleic Acid [10]): Active; Activity (Nucleic Acid [11]): 36 nm; Activity (Nucleic Acid [12]): inactive; Activity (Nucleic Acid [13]): Active |
| COC(=O)[C@H](Cc1ccccc1)NC(=O)[C@H](CC(C)C)NC(=O)[C@H](C)NC(=O)[C@H](CC(C)C)NC(=O)[C@H](C)NC(=O)[C@H](CC(C)C)NC(=O)CN1CCCNCCCNCCC1 (HELM PEPTIDE1{[O=C(CN1CCCNCCCNCCC1)[*:2]].L.A.L.A.L.F.[CO[*:1]]}$$$$V2.0) |  | 208 nm | 1.4 ×10⁵ /M | 78% | 83% | Activity (Nucleic Acid [10]): Active; Activity (Nucleic Acid [11]): 20 nm; Activity (Nucleic Acid [6]): inactive; Activity (Nucleic Acid [13]): Active |
| COC(=O)CNC(=O)[C@H](CC(C)C)NC(=O)[C@H](C)NC(=O)[C@H](CC(C)C)NC(=O)[C@H](C)NC(=O)[C@H](CC(C)C)NC(=O)CN1CCCNCCCNCCC1 (HELM PEPTIDE1{[O=C(CN1CCCNCCCNCCC1)[*:2]].L.A.L.A.L.G.[CO[*:1]]}$$$$V2.0) | inactive |  |  |  |  |  |
| COC(=O)[C@H](Cc1ccc(O)cc1)NC(=O)[C@H](CC(C)C)NC(=O)[C@H](C)NC(=O)[C@H](CC(C)C)NC(=O)[C@H](C)NC(=O)[C@H](CC(C)C)NC(=O)CN1CCCNCCCNCCC1 (HELM PEPTIDE1{[O=C(CN1CCCNCCCNCCC1)[*:2]].L.A.L.A.L.Y.[CO[*:1]]}$$$$V2.0) | inactive |  |  |  |  |  |
| COC(=O)[C@H](C)NC(=O)[C@H](CC(C)C)NC(=O)[C@H](C)NC(=O)[C@H](CC(C)C)NC(=O)[C@H](C)NC(=O)[C@H](CC(C)C)NC(=O)CN1CCCNCCCNCCC1 (HELM PEPTIDE1{[O=C(CN1CCCNCCCNCCC1)[*:2]].L.A.L.A.L.A.[CO[*:1]]}$$$$V2.0) | inactive |  |  |  |  |  |
